Test results published in ChEMBL document CHEMBL1143817, “Pharmacokinetics of penicillin g in very-low-birth-weight neonates” (Antimicrob Agents Chemother, 2007).
“And” between values parts separate entries of the source, which are not always exact repeats. Identical values can stand only once.

Assays:
Format in all cases: ADME, organism-based
[1] = Half life in human very low birth weight preterm neonates at 14.3 mg/kg, iv administered every 12 hrs after 24 hrs; set-up: dose 14.3 mg/kg, route intravenous; settings: in vivo
Procedure, shortened: (§1)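 Penicillin G was diluted in normal saline to 50,000 IU/ml and given as a slow (~2 min) IV bolus q12h (group 1, 50,000 IU/kg; group 2, 25,000 IU/kg) to neonates of <28 wk GA and <1,200 g. Plasma was sampled at steady state (doses 3–8): predose and at 2 and 30 min, 1.5, 4, 8 and 12 h. Assay by HPLC-UV (200 nm). AUC0-12 by log-linear trapezoidal rule; noncompartmental bolus model.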

Homo sapiens [2] = assay: Effect on glomerular filtration in human very low birth weight preterm neonates urine assessed as creatinine clearance at 15 mg/kg, iv administered every 12 hr after 24 hrs; set-up: dose 15 mg/kg, route intravenous; settings: in vivo
[3] = Cmax in human adults at […], iv administered every 12 hrs after 24 hrs; set-up: route intravenous; settings: in vivo
[4] = Cmax in human term neonates at 15 mg/kg, im administered every 12 hrs after 24 hrs; set-up: dose 15 mg/kg, route intramuscular; settings: in vivo
[5] = Effect on glomerular filtration in human very low birth weight preterm neonates urine assessed as drug clearance at 15 mg/kg, iv administered every 12 hrs after 24 hrs; set-up: dose 15 mg/kg, route intravenous; settings: read-out: CL_renal
[6] = Half life in human term neonates at 15 mg/kg, im administered every 12 hrs after 24 hrs; set-up: dose 15 mg/kg, route intramuscular; settings: in vivo
[7] = Cmin in human very low birth weight preterm neonates at 28 mg/kg, iv administered every 12 hrs after 24 hrs; set-up: dose 28 mg/kg, route intravenous; settings: in vivo, read-out: Cmin; procedure, shortened: as §1
[8] = Clearance in human very low birth weight preterm neonates at 14 mg/kg, iv administered every 12 hrs after 24 hrs; set-up: dose 14 mg/kg, route intravenous; settings: in vivo; procedure, shortened: as §1
[9] = Cmax in human very low birth weight preterm neonates at 28 mg/kg, iv administered every 12 hrs after 24 hrs; set-up: dose 28 mg/kg, route intravenous; settings: in vivo; procedure, shortened: as §1
Homo sapiens [10] = assay: Effect on glomerular filtration in human very low birth weight preterm neonates urine assessed as creatinine excretion at 15 mg/kg, iv administered every 12 hrs after 24 hrs; set-up: dose 15 mg/kg, route intravenous; settings: in vivo
Procedure, shortened: (§2)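 Creatinine excretion was measured in urine collected in 4-h intervals over the 12 h after a steady-state IV penicillin G dose (25,000 or 50,000 IU/kg q12h). Diapers were weighed to estimate losses, and a period was accepted if ≥90% of its output was collected. Excretion is expressed per 24 h per kg.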

Homo sapiens [11] = assay: Volume of distribution at steady state in human term neonates at 15 mg/kg, im administered every 12 hrs after 24 hrs; set-up: dose 15 mg/kg, route intramuscular; settings: in vivo
[12] = Half life in human very low birth weight preterm neonates at 28 mg/kg, iv administered every 12 hrs after 24 hrs; set-up: dose 28 mg/kg, route intravenous; settings: in vivo; procedure, shortened: as §1
[13] = AUC (0 to 12) in human very low birth weight preterm neonates at 28 mg/kg, iv administered every 12 hrs after 24 hrs; set-up: time < 12 hr, dose 28 mg/kg, route intravenous; settings: plasma; procedure, shortened: as §1
[14] = Cmax in human very low birth weight preterm neonates at 14 mg/kg, iv administered every 12 hrs after 24 hrs; set-up: dose 14 mg/kg, route intravenous; settings: in vivo; procedure, shortened: as §1
[15] = Clearance in human very low birth weight preterm neonates at 28 mg/kg, iv administered every 12 hrs after 24 hrs; set-up: dose 28 mg/kg, route intravenous; settings: in vivo; procedure, shortened: as §1
[16] = Effect on glomerular filtration in human very low birth weight preterm neonates urine assessed as drug clearance at 30 mg/kg, iv administered every 12 hrs after 24 hrs; set-up: dose 30 mg/kg, route intravenous; settings: read-out: CL_renal
Homo sapiens [17] = assay: Effect on glomerular filtration in human very low birth weight preterm neonates urine assessed as creatinine clearance at 30 mg/kg, iv administered every 12 hr after 24 hrs; set-up: dose 30 mg/kg, route intravenous; settings: in vivo
[18] = AUC (0 to 12) in human very low birth weight preterm neonates at 14 mg/kg, iv administered every 12 hrs after 24 hrs; set-up: time < 12 hr, dose 14 mg/kg, route intravenous; settings: plasma; procedure, shortened: as §1
Homo sapiens [19] = assay: Effect on glomerular filtration in human very low birth weight preterm neonates urine assessed as creatinine excretion at 30 mg/kg, iv administered every 12 hrs after 24 hrs; set-up: dose 30 mg/kg, route intravenous; settings: in vivo; procedure, shortened: as §2
[20] = Volume of distribution at steady state in human very low birth weight preterm neonates at 14 mg/kg, iv; set-up: dose 14 mg/kg, route intravenous; settings: in vivo, read-out: Vdss; procedure, shortened: as §1
[21] = Volume of distribution at steady state in human very low birth weight preterm neonates at 28 mg/kg, iv; set-up: dose 28 mg/kg, route intravenous; settings: in vivo, read-out: Vdss; procedure, shortened: as §1
[22] = Volume of distribution at steady state in human adults at […], iv administered every 12 hrs after 24 hrs; set-up: route intravenous; settings: in vivo, read-out: Vdss
[23] = Half life in human adults at […], iv administered every 12 hrs after 24 hrs; set-up: route intravenous; settings: in vivo

half-life [1]: 4.6 h
Creatinine_CL (Homo sapiens [2]): 0.53 ml/min and 0.57 ml/min.kg
Cmax [3]: 45000 ng/mL
Cmax [4]: 22000 ng/mL
CL renal [5]: 0.31 mL/min and 0.38 mL/min/kg
half-life [6]: 3.4 h
concentration at 24 h [7]: 7100 ng/mL
clearance [8]: 1.5 mL/min/kg
Cmax [9]: 146000 ng/mL
Activity (Homo sapiens [10]): 70.6 µmol/kg
Vdss (Homo sapiens [11]): 0.51 L/kg
half-life [12]: 3.8 h
AUC at 12 h [13]: 389 µg·h/mL
Cmax [14]: 58900 ng/mL
clearance [15]: 1.2 mL/min/kg
CL renal [16]: 0.27 mL/min and 0.46 mL/min/kg
Creatinine_CL (Homo sapiens [17]): 0.26 ml/min and 0.3 ml/min.kg
AUC at 12 h [18]: 161 µg·h/mL
Activity (Homo sapiens [19]): 50.6 µmol/kg
Vd [20]: 0.64 L/kg
Vd [21]: 0.41 L/kg
Vd [22]: 0.5 L/kg
half-life [23]: 0.5 h
SMILES: CC1(C)S[C@@H]2[C@H](NC(=O)Cc3ccccc3)C(=O)N2[C@H]1C(=O)O [PENICILLIN G]
